Screening data (PubChem)
PAFAH2 FP inh: PAFAH2 (human) inhibition. Q99487. recombinant PAFAH2, FP-rhodamine activity probe, fluorescence polarization. inhibition, % at 3.39 µM. 340,000 compounds, 0.99% hits;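 active = inhibition above the mean over all tested compounds plus 3 SD, cut at about 30% in these data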;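 note: inhibitors block probe labeling of enzyme so polarization drops; 0% = enzyme with DMSO and 100% = wells lacking PAFAH2 protein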
PAFAH1B2 FP inh: PAFAH1B2 (human) inhibition; P68402; recombinant PAFAH1B2, FP-rhodamine activity probe, fluorescence polarization; inhibition, % at 3.39 µM; 340,000 compounds, 1.2% hits; AID 492953;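 active = inhibition above the mean of all tested compounds plus 3 SD, cut at about 24% in these data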;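 note: 0% = enzyme with DMSO and 100% = wells lacking PAFAH1B2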
PAFAH1B3 inh: PAFAH1B3 (human) inhibition; Q15102; recombinant PAFAH1B3, FP-rhodamine probe, fluorescence polarization; inhibition, % at 3.39 µM; 340,000 compounds, 0.28% hits;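 active = inhibition above the screen-wide average of all tested compounds plus 3 SD, cut at about 25% in these data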;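 note: 0% = enzyme with DMSO only and 100% = wells lacking PAFAH1B3 protein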
ASAP1 GAP inh: ASAP1 ArfGAP inhibition | Q9ULH1 | ASAP1-stimulated ARF1 GTP hydrolysis, GDP FP detection | inhibition, % at 16.5 µM | 360,000 compounds, 0.19% hits; in the data active = inhibition above about 25%;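 note: 0% = vehicle with enzyme and substrate and 100% = no enzyme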
Target sequence (Q9ULH1 325-724 limits assumed): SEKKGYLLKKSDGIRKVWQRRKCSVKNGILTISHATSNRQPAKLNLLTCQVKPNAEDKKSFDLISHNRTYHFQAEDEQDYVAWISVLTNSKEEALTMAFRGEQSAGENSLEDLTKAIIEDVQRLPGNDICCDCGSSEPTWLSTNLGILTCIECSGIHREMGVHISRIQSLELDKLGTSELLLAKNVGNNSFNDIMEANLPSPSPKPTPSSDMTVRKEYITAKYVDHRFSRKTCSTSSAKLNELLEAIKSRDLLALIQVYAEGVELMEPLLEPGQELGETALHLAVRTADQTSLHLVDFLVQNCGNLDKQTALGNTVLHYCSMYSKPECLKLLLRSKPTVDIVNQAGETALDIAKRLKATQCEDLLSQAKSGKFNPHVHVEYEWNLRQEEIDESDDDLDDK
ARFGAP1 inhibitor: inhibitors of rat ARFGAP1 | inhibition, % at 16.5 µM | 360,000 compounds, 0.26% hits | Arfgap1-stimulated ARF1 GTP hydrolysis, GDP FP detection | Q62848;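 active = inhibition above a per-plate limit, mean inhibition of low control wells plus 3 SD, cut at about 25% in these data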;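 note: 0% = DMSO wells with enzyme and 100% = wells lacking Arfgap1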
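Material: truncated rat Arfgap1 GAP domain; Incubation: compound-enzyme preincubation 20 min, reaction 120 min, detection 60 min, 25 °C; Read-out: percent inhibition of Arfgap1-stimulated GTP hydrolysis; Technique: FP, GDP Alexa 633 tracer displaced from anti-GDP antibody, 620/688 nm; Controls: No-Arfgap1 wells (100%) versus DMSO full-reaction wells (0%); Replication: single well per compound.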
pPAFAH FP inh: inhibitors of human plasma PAF acetylhydrolase (pPAFAH); recombinant pPAFAH, FP-rhodamine probe fluorescence polarization; inhibition, % at 3.39 µM; 330,000 compounds, 1.5% hits;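 active = inhibition above the mean inhibition across the screen plus 3 SD, cut at about 25% in these data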;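 note: inhibitors block binding of the rhodamine activity-based probe so polarization drops; 0% = enzyme with DMSO and 100% = wells lacking pPAFAH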
ARFGAP1 inh conf: confirmation of rat ARFGAP1 inhibitors. shares compounds with ARFGAP1 inhibitor. inhibition, % at 16.5 µM. 890 compounds, 30% hits. ARFGAP1-stimulated ARF1 GTP hydrolysis, GDP tracer FP;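 active = average inhibition over triplicates above the hit cutoff set in the earlier primary screen, cut at about 25% in these data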;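 note: 0% = Arfgap1 plus ARF1-GTP with DMSO and 100% = wells lacking Arfgap1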
* marks the source's active call; other numbers are inactive results; · = no result given. This is a sample that favours compounds with a hit; in the whole collection about 2.8% have one here.

SMILES | PAFAH2 FP inh | PAFAH1B2 FP inh | PAFAH1B3 inh | ASAP1 GAP inh | ARFGAP1 inhibitor | pPAFAH FP inh | ARFGAP1 inh conf
CC1(C)CC(NC(=O)c2ccc3c(c2)OCO3)CC(C)(C)N1 | 3 | 2 | 6 | 4 | 26* | 2 | 1
C=CCn1c(Cn2c(-c3cnccn3)nc3ccccc32)nc2ccccc21 | · | · | · | -3 | -1 | · | ·
Cc1ccc(C)c(Oc2cc(NC(=O)CCCn3nc(C)c([N+](=O)[O-])c3C)cc([N+](=O)[O-])c2)c1 | -34 | -18 | -35 | 6 | 26* | -13 | 1
CC(C)(C)S(=O)(=O)N1Cc2cc(CO)ccc2[C@H]1CCO | · | · | · | -26 | 6 | · | ·
CC(C)CN(C(=O)CSc1nnc(-c2cccs2)n1C1CC1)C1CCS(=O)(=O)C1 (centres undefined) | · | · | · | 8 | 27* | · | -5
NC(=O)c1nsc(C(=O)N(Cc2ccco2)C(C(=O)NCc2ccccc2)c2ccc(O)cc2)c1N (centres undefined) | -2 | 2 | 6 | -9 | 7 | -6 | ·
Cc1nc2ccc(NC(=O)c3ccc(Cl)c(NC(=O)c4cccs4)c3)cc2s1 | -33 | -4 | -5 | 19 | 26* | -14 | 14
Cn1ccc2c(-c3cncc4ccccc34)cc3c(c21)C1CCC3C1 (centres undefined) | · | · | · | 1 | 32* | · | -3
O=C1CC(N2CCC(c3nc4ccccc4s3)CC2)C(=O)N1Cc1ccccc1 (centres undefined) | 3 | 2 | 4 | 17 | 37* | 3 | 4
CC1(C)Cc2c(cnn2-c2ccccc2)-c2c1c1ccccc1n2CC(O)CCl (centres undefined) | 13 | 13 | 14 | 7 | 26* | 13 | 7
Cc1cc(O)c(C(C)C)cc1C1(c2cc(C(C)C)c(O)cc2C)OC(=O)c2ccccc21 | -8 | -5 | 5 | 18 | 27* | -5 | 19
COc1cc(C(=O)OC(C)CN2CCN(C)CC2)cc(OC)c1OC (centres undefined) | 9 | 1 | 7 | 1 | 0 | 3 | ·
COc1ccc(S(=O)(=O)NCC2CCC(C(=O)N3CCC4(CC3)OCCO4)CC2)cc1 (centres undefined) | -2 | 5 | 4 | 0 | 35* | · | -7
CC(=O)c1ccc(-c2ccc(C(=O)NCC(c3ccco3)N(C)C)o2)cc1 (centres undefined) | 8 | 5 | 13 | -7 | 6 | 11 | ·
CCOC(=O)c1ccc(-c2ccc3c(=O)c4ccccc4n(C)c3c2)cc1F | 7 | 1 | -1 | -12 | 26* | -1 | 8
O=C(O)c1ccc(Cn2cnc3scc(-c4ccccc4)c3c2=O)cc1 | 4 | 26* | 16 | 12 | 25* | 3 | 1
Cc1ccc(NC2=C(Cl)C(=O)OC2OC(=O)c2ccccc2)c(C)c1 (centres undefined) | 4 | 4 | 2 | -2 | 5 | 7 | ·
COc1ccccc1NC(=O)COC(=O)c1cc(C)oc1C | 6 | 1 | 2 | 0 | 12 | 1 | ·
Cc1ccccc1/C=N/Nc1nc2ccccc2[nH]1 | 1 | 5 | 1 | -5 | -1 | 7 | ·
Cc1ccc(S(=O)(=O)N2[C@H](CC(=O)OCc3ccccc3)OC[C@@H]2C)cc1 | · | · | · | -7 | -8 | · | ·
O=C(C1CCC(Cn2c(=S)[nH]c3ccccc3c2=O)CC1)N1CCN(c2ccccc2)CC1 (centres undefined) | -9 | 0 | 5 | 4 | -1 | 0 | ·
COC(=O)[C@@]1(C)[C@H]2C(=O)N(C)C(=O)[C@H]2[C@H]2CN=C(SCc3ccc(C#N)cc3)N21 | -4 | 12 | 6 | 0 | 2 | 9 | ·
c1ccc(-c2nc3ccccn3c2-c2ccccc2)cc1 | 6 | 6 | 1 | -1 | -20 | 9 | ·
O=C(O)c1cccc2c1-c1ccccc1/C2=N\Nc1ccccc1 | 22 | 9 | 0 | 8 | 7 | 19 | ·
Nc1nc(/C=C/c2cccnc2)nc(-c2ccccc2O)n1 | -8 | -4 | -1 | 12 | 37* | -4 | 25*
CCCCN1C(=O)C(CC(=O)NCCN2CCOCC2)CC(C(=O)N2CCCCCC2)=C1C (centres undefined) | · | · | · | -8 | -11 | · | ·
